Assay results: ChEMBL document CHEMBL1212810, “Carbon metabolism-mediated myogenic differentiation” (Nat Chem Biol, 2010)
Activity calls are given as the source filed them. No cut-off for these calls is given here.

Legend:
Assay type in all cases: functional, cell-based
[1] = system: C2C12; test: Induction of cell differentiation in mouse C2C12 cells assessed as myosin heavy chain expression at 1 uM
Outline: (§1)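 Mouse C2C12 myoblasts were treated with statin. Differentiation was read as myosin heavy chain expression by immunofluorescence.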

[2] = system: C2C12; test: Induction of cell differentiation in mouse C2C12 cells assessed as myosin heavy chain expression at 5 uM; outline: as §1
[3] = system: C2C12; test: Induction of cell differentiation in mouse C2C12 cells assessed as myosin heavy chain expression at 10 uM; outline: as §1
[4] = system: C2C12; test: Induction of cell differentiation in mouse C2C12 cells assessed as myosin heavy chain expression at 10 uM in presence of 250 uM cholesterol
[5] = system: C2C12; test: Inhibition of shATP citrate lyase-induced cell differentiation in mouse C2C12 assessed as myosin heavy chain expression at 100 nM
[6] = system: RD; test: Induction of cell differentiation of human RD cells assessed as troponin expression after 4 days by immunofluorescence method
Outline: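 Human RD embryonal rhabdomyosarcoma cells were treated in normal growth medium for four days, then scored for differentiation.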

[7] = system: RD; test: Inhibition of anchorage-independent growth in human RD cells at 10 uM
Outline: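 Human RD embryonal rhabdomyosarcoma cells were treated and scored for anchorage-independent growth on soft agar.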

[8] = system: C2C12; test: Inhibition of serum withdrawal-induced cell differentiation in mouse C2C12 cells assessed as myosin heavy chain expression

In the case of `CC(C)c1c(C(=O)Nc2ccccc2)c(-c2ccccc2)c(-c2ccc(F)cc2)n1CC[C@@H](O)C[C@@H](O)CC(=O)O`, the Activity [1] is reported as “Active”.
With `CC[C@H](C)C(=O)O[C@H]1C[C@H](O)C=C2C=C[C@H](C)[C@H](CC[C@@H](O)C[C@@H](O)CC(=O)O)[C@H]21` the Activity [2] was “Active”, the Activity [3] was “Active” and the Activity [4] was “Active”.
`CC(/C=C/C(=O)NO)=C\[C@@H](C)C(=O)c1ccc(N(C)C)cc1` was tested, and the inhibition [5] was “Active”.
For `CC(C)n1c(/C=C/C(O)CC(O)CC(=O)O)c(-c2ccc(F)cc2)c2ccccc21` (centres undefined), the Activity [1] was “Active”, the Activity [6] was “Active” and the inhibition [7] was “Active”.
For `CC(C)CCC[C@@H](C)[C@H]1CC[C@H]2[C@@H]3CC=C4C[C@@H](O)CC[C@]4(C)[C@H]3CC[C@]12C`, the inhibition [8] was “Active”.
